Results on nine compounds are retold here after PMC7065888 (Science Advances, 2020).

Molecules are shown by their SMILES.

The target of one experiment is T1, mouse RBP2 (Mus musculus, UniProt Q08652).
T1 sequence (Q08652 1-134): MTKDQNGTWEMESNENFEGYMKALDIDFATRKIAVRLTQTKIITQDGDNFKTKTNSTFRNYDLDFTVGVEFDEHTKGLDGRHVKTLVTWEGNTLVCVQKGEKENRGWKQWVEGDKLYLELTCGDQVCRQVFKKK
The class given is binding.

The test system of the next experiment is recombinant mouse RBP2. The class given is binding. The conditions noted are these: holo-RBP2 incubated with 2 molar excess of compound, room temperature, 15 min.
The subject of another experiment is recombinant apo-RBP2. Format: binding, mouse. The settings on record: MS/MS-based detection. Summed up: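 Purified recombinant mouse RBP2 in apo form was incubated with the test lipid. The protein was then chromatographically repurified to strip unbound ligand, and lipid still associated with the protein was detected by tandem mass spectrometry.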
The target in another experiment is RBP2. The conditions noted are these: cited from earlier work.

A word on the Kd: it is the concentration at which binding is half-saturated. Lower therefore signals higher affinity. On mouse RBP2, `CCCCCCCC/C=C\CCCCCCCC(=O)OC(CO)CO` [2-OG, 2-oleoylglycerol] had a Kd of 65.4 ± 4.4 nM. Besides, in the experiment on recombinant mouse RBP2, the “displacement of retinol from its RBP2 binding pocket” value (“displacement of retinol” below) is given as “displaced retinol”.
Turning to `CCCCC/C=C\C/C=C\C/C=C\C/C=C\CCCC(=O)NCCO` [AEA, N-arachidinoylethanolamine], the “fold less effective than MAGs in displacing bound retinol from RBP2” value at mouse RBP2 (fluorescence emission spectra of holo-RBP2) is reported as ~ 25 fold. For the same compound, the “displacement of retinol” value with recombinant mouse RBP2 is listed as “little displacement”.
Take `CCCCC/C=C\C/C=C\C/C=C\C/C=C\CCCC(=O)OC(CO)CO` [2-AG, 2-arachidonoylglycerol]: the Kd at mouse RBP2 stood at 27.1 ± 2.4 nM. Further, the “ligand bound to RBP2 after chromatographic repurification” value in the experiment on recombinant apo-RBP2 was “remained bound to RBP2”. The “displacement of retinol” value in the experiment with recombinant mouse RBP2 was “displaced retinol”.
As for `CC1=C(/C=C/C(C)=C/C=C/C(C)=C/CO)C(C)(C)CCC1` [retinol, all-trans-retinol], the “Kd for binding to RBP2 relative to the Kd values reported here for 2-MAG binding” value at RBP2 is listed as “two to six times higher”.
In the case of `CCCCCCCCCCCCCC(=O)NCCO` [MEA, N-myristoylethanolamine], in the experiment on recombinant mouse RBP2, the “displacement of retinol” value was “little displacement”.
In the case of `CCCCC/C=C\C/C=C\CCCCCCCC(=O)NCCO` [LEA, N-linoleoylethanolamine], in the experiment on recombinant mouse RBP2, the “displacement of retinol” value is given as “little displacement”.
In the case of `CCCCC/C=C\C/C=C\C/C=C\C/C=C\CCCC(=O)OC[C@@H](O)CO` [1-AG, 1-arachidonoylglycerol], the “displacement of retinol” value with recombinant mouse RBP2 is reported as “displaced retinol”.
With `CC1=C(/C=C/C(C)=C/C=C/C(C)=C/C=O)C(C)(C)CCC1` [retinaldehyde], the “Kd for binding to RBP2 relative to the Kd values reported here for 2-MAG binding” value at RBP2 is listed as “two to six times higher”.
Regarding `CCCCC/C=C\C/C=C\CCCCCCCC(=O)OC(CO)CO` [2-LG, 2-lineoylglycerol], in the experiment with recombinant mouse RBP2, the “displacement of retinol” value is given as “displaced retinol”.
